pIC50, pKi: −log10 of the molar value.
Tests used:
PC-3 = test: Cytotoxicity against human p53-null PC3 cells assessed as growth inhibition after 72 hrs by SRB assay; type: functional, cell-based; settings: PC-3, 72 h
Method in brief: (§1)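 Cells seeded in 96-well plates, cultured overnight, then exposed to serial compound concentrations for 72 h. Fixed with 10% (w/v) TCA at 4 °C for 1 h, stained 30 min with 0.4% SRB in 1% acetic acid, washed with 1% acetic acid, bound dye dissolved in 10 mmol unbuffered Tris base, absorbance read at 515 nm. Inhibition calculated relative to untreated control wells; IC50 derived.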

A549 [1] = test: Cytotoxicity against human A549 cells expressing wild type p53 assessed as growth inhibition after 72 hrs by SRB assay; type: functional, cell-based; settings: A549, 72 h; method in brief: as §1
[2] = target: Tumour suppressor p53/oncoprotein Mdm2 (Homo sapiens, UniProt Q00987); test: (§2) Inhibition of p53-MDM2 (unknown origin) interaction expressed in Escherichia coli BL-21 (DE3) after 1 hr by fluorescence polarization assay
Chain of Tumour suppressor p53/oncoprotein Mdm2 (Homo sapiens, UniProt Q00987) (P04637 whole entry): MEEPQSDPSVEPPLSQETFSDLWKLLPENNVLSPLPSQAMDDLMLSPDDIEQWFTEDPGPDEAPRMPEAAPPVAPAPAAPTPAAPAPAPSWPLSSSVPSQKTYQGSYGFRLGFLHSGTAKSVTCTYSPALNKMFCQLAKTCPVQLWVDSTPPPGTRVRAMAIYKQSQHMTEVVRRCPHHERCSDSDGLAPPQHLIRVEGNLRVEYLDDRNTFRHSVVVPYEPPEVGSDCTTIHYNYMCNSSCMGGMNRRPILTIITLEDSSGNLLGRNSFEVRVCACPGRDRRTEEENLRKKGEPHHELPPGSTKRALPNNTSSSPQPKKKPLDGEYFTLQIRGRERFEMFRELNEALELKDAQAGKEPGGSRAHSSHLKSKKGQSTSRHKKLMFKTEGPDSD
Chain of Tumour suppressor p53/oncoprotein Mdm2 (Homo sapiens, UniProt Q00987) (Q00987 whole entry): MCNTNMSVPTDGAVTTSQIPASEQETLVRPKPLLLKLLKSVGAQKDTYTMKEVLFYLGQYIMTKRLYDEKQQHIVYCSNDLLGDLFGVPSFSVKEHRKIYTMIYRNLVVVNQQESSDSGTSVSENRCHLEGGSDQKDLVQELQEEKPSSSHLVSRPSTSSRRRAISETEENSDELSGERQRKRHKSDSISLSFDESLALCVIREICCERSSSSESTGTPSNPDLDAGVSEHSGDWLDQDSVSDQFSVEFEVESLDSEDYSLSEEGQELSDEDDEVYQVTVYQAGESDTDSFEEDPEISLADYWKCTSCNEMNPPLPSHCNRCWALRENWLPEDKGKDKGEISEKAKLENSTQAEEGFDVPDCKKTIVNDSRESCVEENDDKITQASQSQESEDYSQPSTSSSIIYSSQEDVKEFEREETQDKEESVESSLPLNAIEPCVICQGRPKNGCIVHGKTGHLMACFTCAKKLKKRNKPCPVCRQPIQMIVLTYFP

[3] = target: Tumour suppressor p53/oncoprotein Mdm2 (Homo sapiens, UniProt P04637+Q00987); test: as §2
Chain of Tumour suppressor p53/oncoprotein Mdm2 (Homo sapiens, UniProt P04637+Q00987) (P04637 whole entry): as the sequence (P04637 whole entry) above
Chain of Tumour suppressor p53/oncoprotein Mdm2 (Homo sapiens, UniProt P04637+Q00987) (Q00987 whole entry): as the sequence (Q00987 whole entry) above

A549 [4] = test: Selectivity ratio of IC50 for human p53-null PC3 cells to IC50 for human A549 cells expressing wild type p53; type: functional

SMILES	pIC50 (PC-3)	pIC50 (A549 [1])	pKi [2]	Ki [3]	Ratio IC50 (A549 [4])
Nc1sc(-c2ccc(Cl)cc2)c(-c2ccc(Cl)cc2)c1C(=O)NCc1ccccc1	4.50	4.79	6.82		
Nc1sc(-c2ccc(Cl)cc2)c(-c2ccc(Cl)cc2)c1C(=O)NC1CCC1	4.61	4.90	5.95		
Nc1sc(-c2ccc(Cl)cc2)c(-c2ccc(Cl)cc2)c1C(=O)NC1CC1			6.27		
Nc1sc(-c2ccc(Cl)cc2)c(-c2ccc(Cl)cc2)c1C(=O)N1CCCC1			6.13		
O=C(NCCN1CCOCC1)Nc1sc(-c2ccc(Cl)cc2)c(-c2ccc(Cl)cc2)c1C(=O)NC1CC1				Not Active	
O=C(CCN1CCOCC1)Nc1sc(-c2ccc(Cl)cc2)c(-c2ccc(Cl)cc2)c1C(=O)N1CCCCC1	< 4.60	< 4.60		Not Active	
COC(=O)c1c(N)sc(-c2ccc(Cl)cc2)c1-c1ccc(Cl)cc1			5.82		
CS(=O)(=O)Nc1sc(-c2ccc(Cl)cc2)c(-c2ccc(Cl)cc2)c1C(=O)NC1CC1			< 4.30		
CC(C)CNC(=O)c1c(N)sc(-c2ccc(Cl)cc2)c1-c1ccc(Cl)cc1	4.68		5.38		
Nc1sc(-c2ccc(Cl)cc2)c(-c2ccc(Cl)cc2)c1C(=O)N1CCC(=O)CC1=O	5.03	5.39	5.45		
CCCCNC(=O)c1c(N)sc(-c2ccc(Cl)cc2)c1-c1ccc(Cl)cc1	4.75	5.09	6.26		
Nc1sc(-c2ccc(Cl)cc2)c(-c2ccc(Cl)cc2)c1C(=O)NC1CCCCC1			6.64		
CC(C)(C)NC(=O)c1c(N)sc(-c2ccc(Cl)cc2)c1-c1ccc(Cl)cc1	4.82	5.05	6.09		
COc1ccc(CNC(=O)c2c(N)sc(-c3ccc(Cl)cc3)c2-c2ccc(Cl)cc2)cc1	4.53	4.74	6.19		
CC1CCN(C(=O)c2c(N)sc(-c3ccc(Cl)cc3)c2-c2ccc(Cl)cc2)CC1	5.24	5.76	6.10		
Nc1sc(-c2ccc(Cl)cc2)c(-c2ccc(Cl)cc2)c1C(=O)N1CCNCC1	5.57	5.99	5.17		
CC1CN(C(=O)c2c(N)sc(-c3ccc(Cl)cc3)c2-c2ccc(Cl)cc2)CCN1 (configuration not stated)	5.14	5.31	4.75		
Nc1sc(-c2ccc(Cl)cc2)c(-c2ccc(Cl)cc2)c1C(=O)N1CCCCC1=O	5.31	5.74	5.81		
CN1CCN(C(=O)c2c(N)sc(-c3ccc(Cl)cc3)c2-c2ccc(Cl)cc2)CC1	4.88	6.23	5.82		22
Nc1sc(-c2ccc(Cl)cc2)c(-c2ccc(Cl)cc2)c1C(=O)NC1CCCC1	4.67	5.17	6.27		
Nc1sc(-c2ccc(Cl)cc2)c(-c2ccc(Cl)cc2)c1C(=O)N1CCCCC1	4.84	5.34	5.92		
Nc1sc(-c2ccc(Cl)cc2)c(-c2ccc(Cl)cc2)c1C(=O)N1CCOCC1	4.93	5.73	6.37		6
Nc1sc(-c2ccc(Cl)cc2)c(-c2ccc(Cl)cc2)c1C(=O)N1CCC(=O)CC1	5.87	5.70	5.66		
CC(=O)Nc1sc(-c2ccc(Cl)cc2)c(-c2ccc(Cl)cc2)c1C(=O)N1CCCCC1	4.99	5.22	5.45		
CCOC(=O)Nc1sc(-c2ccc(Cl)cc2)c(-c2ccc(Cl)cc2)c1C(=O)NC1CC1	4.56	4.40		Not Active	
Nc1sc(-c2ccc(Cl)cc2)c(-c2ccc(Cl)cc2)c1C(=O)Nc1ccccc1	< 4.30	4.60	< 4.30		
CCN(CC)CCNC(=O)Nc1sc(-c2ccc(Cl)cc2)c(-c2ccc(Cl)cc2)c1C(=O)NC1CC1				Not Active	
Nc1sc(-c2ccc(Cl)cc2)c(-c2ccc(Cl)cc2)c1C(=O)NC1CCC(O)CC1 (configuration not stated)	5.25	6.60	6.00		22

Source: ChEMBL document CHEMBL2384917, “Design, synthesis and biological evaluation of novel 3,4,5-trisubstituted aminothiophenes as inhibitors of p53-MDM2 interaction. Part 1” (Bioorg Med Chem, 2013)
